What was measured:
[1] = system: KB 3-1; test: Inhibitory concentration against human KB-3-1 cells; format: functional, cell-based
Procedure, shortened: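 Cytotoxicity IC50 in two human KB lines: KB-G2, a multidrug-resistant line overexpressing P-glycoprotein (Val-185) and resistant to paclitaxel and vinblastine, and its parental drug-sensitive KB-3-1 line as the control. Both lines came from an outside academic lab.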

[2] = system: KB-G2; test: Inhibitory concentration against KB-G2 cells; conditions: Homo sapiens
[3] = biological target: ATP-dependent translocase ABCB1 (Homo sapiens, UniProt P08183); test: Michaelis-Menten constant for human P-glycoprotein expressed in Sf9 cells
Chain of ATP-dependent translocase ABCB1 (P08183 whole entry): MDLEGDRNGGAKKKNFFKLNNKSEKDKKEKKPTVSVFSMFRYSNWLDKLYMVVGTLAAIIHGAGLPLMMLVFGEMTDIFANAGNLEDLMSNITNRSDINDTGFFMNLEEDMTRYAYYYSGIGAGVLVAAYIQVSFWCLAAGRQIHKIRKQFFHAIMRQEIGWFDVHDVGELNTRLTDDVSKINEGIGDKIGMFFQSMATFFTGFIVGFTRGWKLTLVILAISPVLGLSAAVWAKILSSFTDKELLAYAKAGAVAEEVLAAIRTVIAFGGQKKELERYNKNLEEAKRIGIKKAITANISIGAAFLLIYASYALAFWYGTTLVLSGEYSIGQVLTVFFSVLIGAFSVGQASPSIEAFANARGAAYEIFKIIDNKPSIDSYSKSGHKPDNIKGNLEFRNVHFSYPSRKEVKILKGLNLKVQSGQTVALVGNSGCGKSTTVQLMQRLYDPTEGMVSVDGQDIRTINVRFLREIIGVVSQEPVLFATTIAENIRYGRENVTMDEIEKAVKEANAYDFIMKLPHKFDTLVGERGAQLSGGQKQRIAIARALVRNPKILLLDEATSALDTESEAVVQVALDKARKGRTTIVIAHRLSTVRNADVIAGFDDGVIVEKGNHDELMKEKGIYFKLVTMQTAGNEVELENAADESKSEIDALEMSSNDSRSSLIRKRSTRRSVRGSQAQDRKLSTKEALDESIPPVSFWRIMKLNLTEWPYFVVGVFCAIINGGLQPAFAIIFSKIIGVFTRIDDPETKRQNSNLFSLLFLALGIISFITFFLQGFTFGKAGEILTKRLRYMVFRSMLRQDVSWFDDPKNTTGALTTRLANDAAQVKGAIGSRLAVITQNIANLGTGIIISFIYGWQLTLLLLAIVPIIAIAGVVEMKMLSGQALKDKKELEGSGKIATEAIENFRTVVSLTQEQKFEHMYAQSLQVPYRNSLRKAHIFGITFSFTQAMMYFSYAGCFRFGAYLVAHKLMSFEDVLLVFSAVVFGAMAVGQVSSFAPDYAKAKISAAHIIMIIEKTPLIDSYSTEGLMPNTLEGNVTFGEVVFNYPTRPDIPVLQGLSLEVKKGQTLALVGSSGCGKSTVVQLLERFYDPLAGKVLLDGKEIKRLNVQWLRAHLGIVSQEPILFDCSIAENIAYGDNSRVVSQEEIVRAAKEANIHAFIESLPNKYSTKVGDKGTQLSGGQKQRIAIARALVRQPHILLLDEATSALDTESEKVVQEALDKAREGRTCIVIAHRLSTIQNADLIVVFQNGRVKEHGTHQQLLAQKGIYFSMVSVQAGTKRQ

| Compound | IC50 [1] [µM] | IC50 [2] [µM] | Km [3] [µM] |
| --- | --- | --- | --- |
| COCOc1cccc2c1[C@@H]1OC(=O)O[C@]13CCC(C)=C(CO2)C3(C)C | > 50 | > 50 | – |
| COCOc1ccc2c(c1)[C@@H]1OC(=O)O[C@]13CCC(C)=C(CO2)C3(C)C | > 50 | > 50 | – |
| CC1=C2CC(=O)c3ccccc3[C@@H]3OC(=O)O[C@@]3(CC1)C2(C)C | > 50 | > 50 | – |
| CC1=C2COc3ccccc3[C@@H]3OC(=O)O[C@@]3(CC1)C2(C)C | > 50 | > 50 | – |
| CC1=C2COCc3ccccc3[C@@H]3OC(=O)O[C@@]3(CC1)C2(C)C | > 50 | > 50 | – |
| C=C1C2(C)CC[C@]3(OC(=O)O[C@H]3c3c(OCOC)cccc3C2=O)C1(C)C | > 50 | > 50 | – |
| COCOc1ccc2c(c1)[C@@H]1OC(=O)O[C@]13CCC(C)=C(COC2)C3(C)C | > 50 | > 50 | – |
| COCOc1ccc2c(c1)[C@@H]1OC(=O)O[C@]13CCC(C)=C(CC2=O)C3(C)C | > 50 | > 50 | – |
| COc1ccc(CCN(C)CCCC(C#N)(c2ccc(OC)c(OC)c2)C(C)C)cc1OC (stereo not given) | – | – | 2 |
| CC(=O)O[C@H]1C(=O)[C@@]2(C)[C@H]([C@H](OC(=O)c3ccccc3)[C@]3(O)C[C@H](OC(=O)[C@H](O)[C@@H](NC(=O)c4ccccc4)c4ccccc4)C(C)=C1C3(C)C)[C@]1(OC(C)=O)CO[C@@H]1C[C@@H]2O [PACLITAXEL] | 0.0021 | 0.6 | 0.7 |
